Test results published in ChEMBL document CHEMBL1126755, “Anticonvulsant activities of some arylsemicarbazones displaying potent oral activity in the maximal electroshock screen in rats accompanied by high protection indices” (J Med Chem, 1993).

Assays:
Rattus norvegicus [1] = experiment: Effective dose for protection against seizures induced in the maximal electroshock anticonvulsant screen test 1 hr after oral dosing in rat; type: functional
How it was run: (§1)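 Oral dosing in rats, with MES protection or neurotoxicity assessed at the stated time. ED50 or TD50 (mg/kg) given with 95% CI, slope and SE. Testing done by NINDS under its reported procedures.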

[2] = Protective index is the ratio of TD50 and ED50 in maximal electroshock anticonvulsant screen test; type: functional
How it was run: (§2)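 Protection index is TD50/ED50, taken from intraperitoneal mouse data for the MES and scPTZ screens respectively, or from oral rat MES data.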

Mus musculus [3] = experiment: Effective dose for protection against seizures induced in the maximal electroshock anticonvulsant screen test after intraperitoneal injection in mice; type: functional; details: ip
How it was run: (§3)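 Mice received compound intraperitoneally, with quantitative evaluation in the MES, scPTZ and neurotoxicity screens at the tabulated time. ED50 or TD50 (mg/kg) reported with 95% CI, slope and SE. Testing done by NINDS under its reported procedures.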

[4] = Neurotoxicity was determined, 0.25 hr after intraperitoneal injection in mice.; type: toxicity, organism-based; details: mouse, in vivo, ip; how it was run: as §3
[5] = Protective index is the ratio of TD50 in neurotoxicity screen test and ED50 in MES screen test
Mus musculus [6] = experiment: Effective dose for protection against seizures induced in the subcutaneous pentylenetetrazole screen test in mice; type: functional; details: sc; how it was run: as §3
Mus musculus [7] = experiment: Ability to prevent seizures induced by subcutaneous injection of bicuculline, after 4 hr in mice; type: functional; details: sc
How it was run: (§4)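 Mice dosed intraperitoneally at various doses, then bicuculline 2.7 mg/kg given subcutaneously and protection noted. ED50 with 95% CI, slope and SE obtained using eight animals per dose; otherwise two, seven or eight mice per dose. Screening run by NINDS per its reported procedures.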

[8] = Neurotoxicity was determined, 1 hr after oral dosing in rat.; type: toxicity, organism-based; details: in vivo; how it was run: as §1
[9] = Neurotoxicity was determined, 1 hr after oral dosing in rat; type: toxicity, organism-based; details: in vivo; how it was run: as §1
[10] = Toxic dose determined as neurotoxicity, 0.25 hr after intraperitoneal injection in mice; type: toxicity, organism-based; details: mouse, in vivo, ip
How it was run: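 Mice received the compound by intraperitoneal injection, with the NINDS programme running the test by its reported procedures. Neurotoxicity was assessed at set times after dosing. TD50 is given in mg/kg with 95% CI, slope and SE.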

Mus musculus [11] = experiment: Ability to prevent seizures induced by subcutaneous injection of picrotoxin, after 0.25 hr in mice; type: functional; details: sc
How it was run: (§5)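 Mice received various intraperitoneal doses of compound, then subcutaneous picrotoxin at 2.5 mg/kg. Protection from seizures was scored. ED50 values use eight mice per dose and are given with 95% CI, slope and SE.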

Mus musculus [12] = experiment: Ability to prevent seizures induced by subcutaneous injection of bicuculline, after 0.25 hr in mice; type: functional; details: sc; how it was run: as §4
Rattus norvegicus [13] = experiment: Ability to protect against seizures induced in the maximal electro shock (MES) screen,test1 hr after oral dosing in rat.; type: functional; how it was run: as §1
[14] = Protective index is the ratio of TD50 and ED50 in subcutaneous pentylenetetrazole screen test; type: functional; how it was run: as §2
Rattus norvegicus [15] = experiment: Neurotoxicity was determined, of 0.25, 0.5, 1, 2 and 4 h, after 300 mg/kg oral dosing in rat.; type: toxicity, organism-based; set-up: dose 300 mg/kg, route oral; details: in vivo
How it was run: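 Rats given 300 mg/kg orally and checked for neurotoxicity 0.25, 0.5, 1, 2 and 4 h later, using two animals per time point. Testing done by NINDS.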

[16] = Toxic dose determined as neurotoxicity, 0.25 hr after intraperitoneal injection in mice.; type: toxicity, organism-based; details: mouse, in vivo, ip; how it was run: as §3
[17] = Toxic dose determined as neurotoxicity, 1 h after oral dosing in rat; type: toxicity, organism-based; details: in vivo; how it was run: as §1
Mus musculus [18] = experiment: Ability to prevent seizures induced by subcutaneous injection of picrotoxin, after 1 hr in mice; type: functional; details: sc; how it was run: as §5
Mus musculus [19] = experiment: Ability to prevent seizures induced by subcutaneous injection of bicuculline, after 1 hr in mice; type: functional; details: sc; how it was run: as §4
Rattus norvegicus [20] = experiment: Ability to protect against seizures induced in the maximal electro shock (MES) screen test 1 hr after oral dosing in rat; type: functional
How it was run: (§6)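 Rats were dosed orally, with the NINDS programme running the tests by its reported procedures. MES protection (ED50) and neurotoxicity (TD50) were measured at timed intervals after dosing. Each value is given as a dose-response ED50 or TD50 in mg/kg with 95% CI, slope and SE.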

[21] = Toxic dose determined neurotoxicity, 1 hr after oral dosing in rat; type: toxicity, organism-based; details: in vivo; how it was run: as §6

Compound	ED50 (Rattus norvegicus [1])	Ratio [2]	ED50 (Mus musculus [3])	TD50 at 0.25 h [4]	Ratio [5]	ED50 (Mus musculus [6])	TD50 at 1 h [8]	ED50 (Mus musculus [11])	ED50 (Mus musculus [12])	Ratio [14]	other results
NC(=O)N/N=C/c1ccc(Cl)c(Cl)c1	20.2 mg/kg	> 3.43	146 mg/kg	> 500 mg/kg	> 24.8	> 500 mg/kg	> 500 mg/kg	–	–	–	ED50 (Mus musculus [7]): > 500 mg/kg
C/C(=N\N=C(/N)S)c1ccccc1 [PHENYL(METHYL)THIOSEMICARBAZONE]	16.9 mg/kg	–	–	–	4.33	–	73 mg/kg	–	–	–	–
CC(C)/C(=N\NC(N)=O)c1ccccc1	43.3 mg/kg	–	–	–	5.66	–	245 mg/kg	–	–	–	–
NC(=O)N/N=C/c1c(Cl)cccc1Cl	59 mg/kg	–	–	–	2.18	–	129 mg/kg	–	–	–	–
NC(=O)N/N=C\c1ccccc1 [PHENYLSEMICARBAZONE]	–	2.93	69.7 mg/kg	–	11.3	127 mg/kg	–	104 mg/kg	116 mg/kg	1.6	TD50 at 1 h [9]: 254 mg/kg; TD50 at 0.25 h [10]: 204 mg/kg; ED50 (Rattus norvegicus [13]): 22.5 mg/kg
CCCCC/C(=N\NC(N)=O)c1ccccc1	32.6 mg/kg	–	–	–	> 15.3	–	> 500 mg/kg	230 mg/kg	363 mg/kg	–	–
NC(=O)N/N=C/Cc1ccccc1 [PHENYLMETHYLSEMICARBAZONE]	42.8 mg/kg	2.63	45.5 mg/kg	120 mg/kg	> 11.7	128 mg/kg	> 500 mg/kg	> 150 mg/kg	59.6 mg/kg	0.94	–
CC/C(=N\NC(N)=O)c1ccccc1	32.8 mg/kg	–	–	–	12.3	–	404 mg/kg	128 mg/kg	> 100 mg/kg	–	–
NC(=O)N/N=C/CCc1ccccc1 [PHENYLETHYLSEMICARBAZONE]	36.4 mg/kg	1.54	47 mg/kg	72.3 mg/kg	9.16	78.6 mg/kg	334 mg/kg	–	> 120 mg/kg	0.92	–
COc1ccc(/C=N/NC(N)=O)cc1	–	–	–	–	–	–	–	–	–	–	TD50 (Rattus norvegicus [15]): No activity
NC(=O)NN=C(c1ccccc1)c1ccccc1 [DIPHENYLSEMICARBAZONE]	22.9 mg/kg	1.91	47 mg/kg	89.7 mg/kg	10.3	76.2 mg/kg	235 mg/kg	–	> 100 mg/kg	1.18	–
NC(=O)N/N=C/c1cccc(Cl)c1	24.4 mg/kg	> 5.53	90.4 mg/kg	–	> 20.5	177 mg/kg	–	–	–	>2.82	TD50 at 0.25 h [16]: > 500 mg/kg; TD50 at 1 h [17]: > 500 mg/kg; ED50 (Mus musculus [18]): 200 mg/kg; ED50 (Mus musculus [19]): > 500 mg/kg
NC(=O)N/N=C/c1ccc(Cl)cc1	18.6 mg/kg	3.37	74.8 mg/kg	252 mg/kg	> 26.9	135 mg/kg	–	146 mg/kg	> 300 mg/kg	1.87	TD50 at 1 h [9]: > 500 mg/kg
C/C(=N/N=C(\N)S)c1ccc(Cl)cc1 [P-CHLOROPHENYL(METHYL)THIOSEMICARBAZONE]	–	0.39	60.4 mg/kg	–	7.67	69.6 mg/kg	–	–	–	0.34	TD50 at 0.25 h [10]: 23.8 mg/kg; ED50 (Rattus norvegicus [20]): 15.5 mg/kg; TD50 at 1 h [21]: 119 mg/kg
NC(=O)N/N=C/c1ccc(Cl)cc1Cl	43.1 mg/kg	–	–	–	> 11.6	–	> 500 mg/kg	–	–	–	–
NC(=O)N/N=C/C=C/c1ccccc1 [PHENYLETHENYLSEMICARBAZONE]	11.5 mg/kg	2.01	48.9 mg/kg	98.2 mg/kg	> 43.5	84.7 mg/kg	> 500 mg/kg	–	> 120 mg/kg	1.16	–
NC(=S)N/N=C/c1ccccc1 [PHENYLTHIOSEMICARBAZONE]	12.8 mg/kg	–	–	–	> 15.6	–	> 200 mg/kg	–	–	–	–
CC(=NNC(N)=O)c1ccccc1 [PHENYL(METHYL)SEMICARBAZONE]	20.2 mg/kg	2.34	35.1 mg/kg	82.3 mg/kg	13.2	78.5 mg/kg	268 mg/kg	60.8 mg/kg	> 100 mg/kg	1.05	–
CCCC/C(=N\NC(N)=O)c1ccccc1 [PHENYL(BUTYL)SEMICARBAZONE]	59.5 mg/kg	1.81	58.3 mg/kg	106 mg/kg	> 8.41	108 mg/kg	> 500 mg/kg	–	–	0.97	–
NC(=O)N/N=C/c1ccccc1Cl	38.8 mg/kg	–	–	–	> 12.9	–	> 500 mg/kg	–	–	–	–
